Where only a bound is given, the exact number is not on record here.

One test relates to Mus musculus. The test is described as follows: Anti seizure activity was evaluated in the audiogenic seizure model using DBA/2 mice at 10 mg/kg (iv). In kind it is functional. The method in brief: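 DBA/2 mice given test compound iv at 10 mg/kg; 5 min later each mouse placed singly under a perspex dome and exposed to sound (100 dB, 11 kHz) continued for 60 s; scored for sound-induced tonic convulsion.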
Take `CC(C)C(C#N)(CCCN1CCN(CCOc2ccc(F)cc2)CC1)c1ccccc1` (stereo unspecified): the Protection came to 100%.

System in another test: not listed separately
As to the kind of experiment: Neuronal voltage-dependent calcium channel (VDCC) inhibitory activity determined in rat cortical synaptosomes. The class given is subcellular, Brain. The method in brief: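 Rat cortical synaptosomes depolarized with KCl; rise in intracellular Ca2+ measured fluorimetrically with Fura2; IC50 (µM) for inhibition of the KCl-elicited [Ca2+]i elevation; racemic test compounds.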
Consider `CC(C)C(C#N)(CCCN1CCN(CCOc2ccc(C#N)cc2)CC1)c1ccccc1` (stereo unspecified), for which the IC50 was found to be 13 µM. With `COc1ccc(OCCN2CCN(CCCC(C#N)(c3ccccc3)C(C)C)CC2)cc1` (stereo unspecified), the IC50 was found to be 9.6 µM.

As to `CC(C)C(C#N)(CCCN1CCN(CCOc2ccccn2)CC1)c1ccccc1` (stereo unspecified), the IC50 is over 16 µM. Take `CC(C)C(C#N)(CCCN1CCN(CCOc2ccc(Cl)cc2)CC1)c1ccccc1` (stereo unspecified): the IC50 was found to be 3.4 µM. For `CC(C)C(C#N)(CCCN1CCN(CCOc2cccc3ccccc23)CC1)c1ccccc1` (stereo unspecified), the IC50 amounted to 2.5 µM. As to `CC(C)C(C#N)(CCCN1CCN(CCOc2ccccc2F)CC1)c1ccccc1` (stereo unspecified), the IC50 came to 9.3 µM.

Consider `CC(C)C(C#N)(CCCN1CCN(CCOc2ccc(N)cc2)CC1)c1ccccc1` (stereo unspecified), for which the IC50 is 13 µM.

In the case of `CC(C)C(C#N)(CCCN1CCN(CCc2ccccc2)CC1)c1ccccc1` (stereo unspecified), the IC50 is 7.7 µM. In the case of `CC(C)C(C#N)(CCCN1CCN(Cc2ccccc2)CC1)c1ccccc1` (stereo unspecified), the half-maximal inhibitory concentration (IC50) is 12 µM. Consider `C#CCCCCN1CCN(CCCC(C#N)(c2ccccc2)C(C)C)CC1` (stereo unspecified), for which the IC50 was over 16 µM. In the case of `CC(C)C(C#N)(CCCN1CCN(CCOc2ccc(F)cc2)CC1)c1ccccc1` (stereo unspecified), the IC50 was found to be 5.9 µM.

Turning to `CC(C)C(C#N)(CCCN1CCN(CCOc2ccc(F)c(F)c2)CC1)c1ccccc1` (stereo unspecified), the IC50 worked out at 5.2 µM. Same read-out and setting: then `CC(C)C(C#N)(CCCN1CCNCC1)c1ccccc1` (stereo unspecified), with over 16 µM; and `CC(C)C(C#N)(CCCN1CCN(CCOc2cccc(F)c2)CC1)c1ccccc1` (stereo unspecified), with 6.2 µM.

With `CC(C)C(C#N)(CCCN1CCN(CCO)CC1)c1ccccc1` (stereo unspecified), the IC50 is over 16 µM.

In the case of `CC(C)C(C#N)(CCCN1CCN(CCOc2ccc(N(C)C)cc2)CC1)c1ccccc1` (stereo unspecified), the IC50 is over 16 µM. Take `CC(C)C(C#N)(CCCN1CCN(CCOc2ccc([N+](=O)[O-])cc2)CC1)c1ccccc1` (stereo unspecified): the IC50 turned out to be 7.5 µM. On the same count and under the same terms, then `CC(C)C(C#N)(CCCN1CCN(CCOc2cccc(C#N)c2)CC1)c1ccccc1` (stereo unspecified), with 7.7 µM; and `CC(C)C(C#N)(CCCN1CCN(CCCc2ccccc2)CC1)c1ccccc1` (stereo unspecified), with 4.5 µM; and `CC(C)C(C#N)(CCCN1CCN(c2ccccc2)CC1)c1ccccc1` (stereo unspecified), with over 16 µM. For the compound `CC(C)C(C#N)(CCCN(C)CCc1ccccc1)c1ccccc1` (stereo unspecified) [EMOPAMIL], the half-inhibitory concentration (IC50) worked out at 28 µM. On the same count and under the same terms, then `CC(C)C(C#N)(CCCN1CCN(CCOc2ccccc2C#N)CC1)c1ccccc1` (stereo unspecified), with 16 µM; and `CC(C)C(C#N)(CCCN1CCN(CCOc2cccnc2)CC1)c1ccccc1` (stereo unspecified), with over 16 µM; and `CC(C)C(C#N)(CCCN1CCN(C)CC1)c1ccccc1` (stereo unspecified), with over 16 µM. Still for that read-out and setting: with `CC(C)C(C#N)(CCCN1CCN(CCOc2ccncc2)CC1)c1ccccc1` (stereo unspecified) the figure was over 16 µM.

For the origin of these results see ChEMBL document CHEMBL1136627, “Discovery of novel neuronal voltage-dependent calcium channel blockers based on emopamil left hand as a bioactive template” (Bioorg Med Chem Lett, 2003).
